The source of these data is publication PMC2532710 (Nucleic Acids Research, 2008).

Entries after “also recorded” stand apart in the source; their conditions may differ.

The test system of one assay is protein-free HJ DNA. The experiment in a line: peptide/RecG band shift assay on HJ. Conditions: gel shift assays, data not shown. It counts as binding. In general terms: Mobility shift assays separate free from complexed probe on a gel.
Another assay deals with Cre/HJ complex. Conditions: cited from earlier work.
Another assay deals with HJ-4AP1. Nature of the assay: 2-AP fluorescence titration of additional peptides, HJ-4AP1. In kind it is binding. In outline: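 Test peptides (C-terminal amides, dissolved in DMSO) titrated as dimers at 0.05, 0.2, 0.8, 3.2 and 6.4 μM into 0.2 μM 2-AP-labelled HJ in 20 mM Tris-HCl pH 7.8, 100 mM NaCl, 1 mM EDTA, 1.6% DMSO at 24°C. Equilibrated ≥3 min with stirring. Excitation 315 nm, emission 365–375 nm. Adenine-substituted junction spectrum subtracted.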

For the substance WKHYNY, the “binding to protein-free HJ” value in the assay with protein-free HJ DNA is “has not been detected; also recorded: does not bind protein-free junctions”. In addition, in the assay on Cre/HJ complex, the “quenching effect on 2-AP with Cre/HJ complex” value is recorded as “concentration-dependent quenching effect on 2-AP”. Further, the “2-AP quenching / interaction with 4AP1 in HJ” value in the assay with HJ-4AP1 (0.2 μM substrate, pH 7.8, 100 mM NaCl, 1.6% DMSO, peptide dimer 0.05-6.4 μM) is listed as “does not interact; also recorded: almost no quenching”. Moreover, the “2-AP quenching” value in the assay with HJ-4AP1 (up to 32-fold excess of peptide dimer (6.4 μM)) is “little if any effect”.
